In ChEMBL document CHEMBL3045454, “Synthesis and fungicidal activity of aryl carbamic acid-5-aryl-2-furanmethyl ester” (2010):

Assays:
Corynespora cassiicola [1] = experiment: Fungicidal activity Corynespora cassiicola assessed as inhibition of mycelium growth at 50 mg/L at 24 degC measured after 2 days; format: functional; conditions: 48 h
Outline: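 Mycelial growth assay on potato dextrose agar. The compound, as a 50 mg L^-1 DMF solution, is mixed into the PDA and a fungus cake is placed on it. DMF serves as blank. Plates are incubated at 24 ± 0.5 °C for 2 days. Mycelial diameters are measured and the inhibitory rate is calculated from them. Three replicates.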

Plutella xylostella [2] = experiment: Insecticidal activity against Plutella xylostella (diamondback moth) assessed as mortality at 600 mg/L measured after 72 hr; format: functional
Culex pipiens pallens = experiment: Larvicidal activity against fourth-instar Culex pipiens pallens (mosquito) assessed as mortality at 2000 mg/L measured after 8 days; format: functional; conditions: 192 h
Outline: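 Twenty fourth-instar Culex pipiens pallens larvae are placed in 10 mL of the test solution (acetone/distilled water, final 2000 mg L^-1) and reared for 8 days. Mortality is recorded as percent dead. Acetone serves as blank. Four replicates.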

Botrytis cinerea = experiment: Fungicidal activity Botrytis cinerea assessed as inhibition of mycelium growth at 50 mg/L at 24 degC measured after 2 days; conditions: 48 h
Fusarium oxysporum = experiment: Fungicidal activity Fusarium oxysporum assessed as inhibition of mycelium growth at 50 mg/L at 24 degC measured after 2 days; conditions: 48 h
Corynespora cassiicola [3] = experiment: Fungicidal activity Corynespora cassiicola assessed as inhibition of mycelium growth at 50 mg/L at 24 degC measured after 2 days; conditions: 48 h
Plutella xylostella [4] = experiment: Insecticidal activity against Plutella xylostella assessed as mortality at 5 mg/L measured after 72 hr; format: functional

| SMILES | inhibition at 50 µg/mL (Corynespora cassiicola [1]) | mortality at 600 µg/mL (Plutella xylostella [2]) | mortality at 2000 µg/mL (Culex pipiens pallens) | inhibition at 50 µg/mL (Botrytis cinerea) | inhibition at 50 µg/mL (Fusarium oxysporum) | inhibition at 50 µg/mL (Corynespora cassiicola [3]) | mortality at 5 µg/mL (Plutella xylostella [4]) |
| --- | --- | --- | --- | --- | --- | --- | --- |
| O=C(NC(=O)c1ccccc1Cl)OCc1ccc(-c2ccc(F)cc2)o1 | 60.6% | 0% | 10% | 40.6% | 4.46% | 38.6% | – |
| O=C(NC(=O)c1c(F)cccc1F)OCc1ccc(-c2ccccc2Cl)o1 | 36.6% | 0% | 0% | 66.6% | 41.2% | 43.5% | – |
| O=C(NC(=O)c1c(F)cccc1F)OCc1ccc(-c2cccc(Cl)c2)o1 | – | 0% | 10% | 63.5% | 45.4% | 50.5% | – |
| O=C(NC(=O)c1c(F)cccc1F)OCc1ccc(-c2ccc(Cl)cc2)o1 | – | 0% | 10% | 100% | 92.3% | 71.6% | – |
| O=C(NC(=O)c1c(F)cccc1F)OCc1ccc(-c2ccccc2Br)o1 | – | 10% | 20% | 54.3% | 42.3% | 52.2% | – |
| O=C(NC(=O)c1c(F)cccc1F)OCc1ccc(-c2ccc(Br)cc2)o1 | 63.3% | 10% | 0% | 62.2% | 7.38% | 57.8% | – |
| O=C(NC(=O)c1c(Cl)cccc1Cl)OCc1ccc(-c2ccccc2F)o1 | 70.4% | 10% | 0% | 57.3% | 1.5% | 36% | – |
| O=C(NC(=O)c1c(Cl)cccc1Cl)OCc1ccc(-c2cccc(F)c2)o1 | 62% | 20% | 10% | 32.6% | 8.82% | 12.9% | – |
| O=C(NC(=O)c1c(Cl)cccc1Cl)OCc1ccc(-c2ccc(F)cc2)o1 | 72.7% | 0% | 0% | 37.1% | 35.3% | 37.3% | – |
| O=C(NC(=O)c1c(Cl)cccc1Cl)OCc1ccc(-c2ccc(F)cc2F)o1 | 63.3% | 1% | 10% | 27.9% | 15.9% | 16% | – |
| O=C(NC(=O)c1c(Cl)cccc1Cl)OCc1ccc(-c2ccccc2Cl)o1 | 83.1% | 0% | 0% | 41.4% | 35.3% | 34.7% | – |
| O=C(NC(=O)c1c(Cl)cccc1Cl)OCc1ccc(-c2cccc(Cl)c2)o1 | 53.3% | 10% | 10% | 13% | 14.5% | 19% | – |
| O=C(NC(=O)c1c(Cl)cccc1Cl)OCc1ccc(-c2ccc(Cl)cc2)o1 | 67.9% | 10% | 0% | 48.1% | 44.6% | 33.3% | – |
| O=C(NC(=O)c1c(Cl)cccc1Cl)OCc1ccc(-c2ccccc2Br)o1 | 79.2% | 0% | 0% | 44.8% | 42.3% | 39.9% | – |
| O=C(NC(=O)c1c(Cl)cccc1Cl)OCc1ccc(-c2ccc(Br)cc2)o1 | 64.7% | 0% | 10% | 52.8% | 32.8% | 54.4% | – |
| O=C(NC(=O)c1ccccc1Cl)OCc1ccc(-c2ccccc2F)o1 | 65.3% | 0% | 10% | 34.4% | 1.5% | 26.3% | – |

| SMILES | inhibition at 50 µg/mL (Corynespora cassiicola [1]) | mortality at 600 µg/mL (Plutella xylostella [2]) | mortality at 2000 µg/mL (Culex pipiens pallens) | inhibition at 50 µg/mL (Botrytis cinerea) | inhibition at 50 µg/mL (Fusarium oxysporum) | inhibition at 50 µg/mL (Corynespora cassiicola [3]) | mortality at 5 µg/mL (Plutella xylostella [4]) |
| --- | --- | --- | --- | --- | --- | --- | --- |
| O=C(NC(=O)c1ccccc1Cl)OCc1ccc(-c2cccc(F)c2)o1 | 53.3% | 0% | 10% | 48.9% | 14.5% | 37.3% | – |
| O=C(NC(=O)c1ccccc1Cl)OCc1ccc(-c2ccccc2Cl)o1 | 69.8% | 0% | 20% | 25% | 0% | 43.8% | – |
| O=C(NC(=O)c1ccccc1Cl)OCc1ccc(-c2cccc(Cl)c2)o1 | 38.6% | 0% | 0% | 24.1% | -3.03% | 24.9% | – |
| O=C(NC(=O)c1ccccc1Cl)OCc1ccc(-c2ccc(Cl)cc2)o1 | 75.5% | 0% | 10% | 55.1% | 14.5% | 66% | – |
| O=C(NC(=O)c1ccccc1Cl)OCc1ccc(-c2ccccc2Br)o1 | 67.3% | 0% | 0% | 54.3% | 25.2% | 42.5% | – |
| O=C(NC(=O)c1ccccc1Cl)OCc1ccc(-c2ccc(Br)cc2)o1 | 50.2% | 0% | 10% | 34.4% | 10.2% | 59.9% | – |
| O=C(NC(=O)c1c(F)cccc1F)OCc1ccc(-c2ccccc2F)o1 | – | 0% | 0% | 70.4% | 44.6% | 44.5% | – |
| O=C(NC(=O)c1c(F)cccc1F)OCc1ccc(-c2cccc(F)c2)o1 | 38.4% | 0% | 10% | 60.4% | 7.63% | 31.5% | – |
| O=C(NC(=O)c1c(F)cccc1F)OCc1ccc(-c2ccc(F)cc2)o1 | 56% | 10% | 0% | 58.5% | 49.4% | 22.1% | – |
| O=C(NC(=O)c1c(F)cccc1F)OCc1ccc(-c2ccc(F)cc2F)o1 | – | 0% | 10% | 64% | 44.6% | 42.5% | – |
| N#Cc1c(Cl)c(Cl)c(Cl)c(C#N)c1Cl [CHLOROTHALONIL] | – | – | – | – | – | 23.3% | – |
| N#Cc1nn(-c2c(Cl)cc(C(F)(F)F)cc2Cl)c(N)c1[S+]([O-])C(F)(F)F (stereo unspecified) [FIPRONIL] | – | – | – | – | – | – | 100% |
| Cc1cc(C)nc(Nc2ccccc2)n1 [PYRIMETHANIL] | – | – | – | 48.9% | – | – | – |
| CC(C)(C)N(NC(=O)c1ccccc1)C(=O)c1ccccc1 [RH-5849] | – | – | 0% | – | – | – | – |
| COC(=O)NC(=S)Nc1ccccc1NC(=S)NC(=O)OC [THIOPHANATE METHYL] | – | – | – | – | 34.2% | – | – |
